Assay outcomes deposited in PubChem BioAssay by The Scripps Research Institute Molecular Screening Center.
Hits are enriched below; roughly 1.6% of the tested compounds scored in any of these assays.
SIAE primary: blocks human sialic acid acetylesterase | inhibition, % at 9.66 µM | Q9HAT2 | actives 0.69% (n = 370,000) | AID 1053197 | SIAE FP-Rh probe binding, fluorescence polarization;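 active = inhibition above a cutoff: mean of compounds within the control limits plus 3 SD of those, cut at about 17% in these data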
HTRA1 inh: blocks human HTRA1 serine peptidase | inhibition, % at 5.96 µM | recombinant HTRA1, FP-rhodamine activity-based probe, fluorescence polarization | actives 0.5% (n = 340,000) | Q92743; in the data active = inhibition above about 36%
ABHD4 inh: ABHD4 (mouse) inhibition, primary FP screen; purified mABHD4, FP-Rh probe fluorescence polarization; actives 0.54% (n = 370,000); inhibition, % at 8.92 µM; Q8VD66; AID 720543;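 active = inhibition exceeding the mean over every tested compound plus 3 SD, cut at about 30% in these data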
Target sequence (Q8VD66 whole entry, looked up): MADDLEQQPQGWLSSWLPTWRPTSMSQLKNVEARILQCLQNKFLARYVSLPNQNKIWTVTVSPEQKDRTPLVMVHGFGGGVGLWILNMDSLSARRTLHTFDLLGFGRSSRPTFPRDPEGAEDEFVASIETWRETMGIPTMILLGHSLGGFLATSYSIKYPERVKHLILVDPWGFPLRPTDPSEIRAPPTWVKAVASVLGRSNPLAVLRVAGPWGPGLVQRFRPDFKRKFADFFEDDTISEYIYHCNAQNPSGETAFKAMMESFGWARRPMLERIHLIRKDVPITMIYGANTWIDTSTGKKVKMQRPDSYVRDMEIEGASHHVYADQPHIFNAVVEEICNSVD
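Assay system: mouse ABHD4 enzyme, wild type / Also added: fluorescent activity-based probe FP-Rh / Doses: single nominal dose of 8.92 µM, 0.89% DMSO final / Timing: 45 min compound pre-incubation plus 60 min probe step, 25 °C / Signal: FP readout, ex 525 nm / em 598 nm / Control set: S159A mutant/DMSO as 100%, compound-well median as 0%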
DAGLB inhibitor: blocks human DAGLB lipase activity; HEK293T DAGLB membrane lysate, EnzChek fluorogenic substrate; inhibition, % at 5.17 µM; Q8NCG7; AID 504411; actives 0.059% (n = 340,000); in the data active = inhibition above about 34%
TCR CD3 inh: inhibitors of human TCR-CD3 interaction | inhibition, % at 9.4 µM | TAMRA-labeled TCR probe fluorescence, biochemical | actives 0.37% (n = 360,000) | AID 651800; in the data active = inhibition above about 19%;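 note: recombinant mutant TCR 2C K166C tagged with TAMRA read by polarization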
SIAE inh conf: human SIAE inhibition, confirmation. inhibition, % at 9.66 µM. SIAE FP-Rh activity-based probe, fluorescence polarization. shares compounds with SIAE primary. actives 13% (n = 2,300);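 active = mean inhibition of the replicates above the hit cutoff set in the primary screen, cut at about 17% in these data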;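 note: inhibitors lower polarization as more probe stays unbound to SIAE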
A number is an active result; i = inactive; nt = no result shown.

SMILES	SIAE primary	HTRA1 inh	ABHD4 inh	DAGLB inhibitor	TCR CD3 inh	SIAE inh conf
C[C@@H]1CN(c2ccc(N3CCNC[C@@H]3C)cc2C#N)CCN1Cc1ccccc1	19.5	nt	i	nt	i	i
CCN(CC)C1=NC=CC(c2ccccc2)=CC1C (stereo not drawn)	28.5	i	i	i	i	i
CCOC(=O)/C(=N\Nc1ccc(Cl)cc1)c1csc(Nc2ccccc2)n1	19.9	i	i	i	i	i
CC(/C=C/c1ccc(N(C)C)cc1)=N\N=C1\NC(=O)CC(C(=O)Nc2ccccc2)S1 (stereo not drawn)	19.1	i	i	i	i	i
COc1cc(/C=N/NC(=O)C2COc3ccccc3O2)ccc1O (stereo not drawn)	20.0	i	i	i	i	i
CCC1CCC2(CC1)NC(=O)N(CC(=O)NCc1ccccc1Cl)C2=O (stereo not drawn)	17.4	i	i	i	i	i
COC(=O)c1cc2c(c3c4cc(F)ccc4n(S(=O)(=O)c4cccc(C)c4)c13)C(=O)N(c1ccc(OC)cc1)C2	i	nt	i	nt	i	nt
O=[N+]([O-])c1ccc(NN=Cc2ccccc2O)nc1	i	i	i	i	i	nt
CC(OP(=O)(O)C(NC(=O)[C@H](Cc1ccc(O)cc1)NC(=O)OC(C)(C)C)C(C)C)C(=O)O (stereo partly drawn)	i	nt	i	nt	nt	nt
COc1ccc(C(=O)NNC2=Nc3cccc4cccc2c34)cc1	i	i	i	i	i	nt
Cc1cccc(-c2cccc3c4c([nH]c23)[C@@H]2C[C@H](N(C)C(=O)c3ccccc3F)[C@H]([C@H](C)O)CN2CC4)c1	i	nt	i	nt	nt	nt
CN(C)c1ccc(NC(=O)CSc2nc(N)c(C(=O)Nc3ccc(N(C)C)cc3)s2)cc1	19.6	i	i	i	i	i
CNC(=S)Nc1cccc(C(C)=O)c1	17.1	i	i	i	i	i
COc1cccc2cc(C(=O)N3CC(C)OC(C)C3)c(=O)oc12 (stereo not drawn)	i	i	i	i	i	nt
O=C(COc1cc2oc(=O)c3c(c2cc1Cl)CCCC3)N1C[C@H]2C[C@@H](C1)c1cccc(=O)n1C2	i	i	i	i	i	nt
COc1ccc(NC(=O)/C=C/c2ccccc2)cn1	i	i	i	i	i	nt
COc1cc(/C=N\Nc2nc(-c3ccc(C)cc3)c(NC(C)=O)s2)ccc1O	21.8	i	i	i	i	32.8
O=S1(=O)N[C@@H](Cc2ccccc2)COc2cc(NC3CC3)ccc21	i	nt	i	nt	i	nt
COc1ccc(NC(=O)/C=C/c2cc(OC)c(OC)c(OC)c2)cn1	21.3	i	i	i	i	i
CCCC[C@@H]1C(=O)N2N=C(c3ccccc3)c3ccccc3[C@H]2N2N=C(c3ccccc3)c3ccccc3[C@@H]12	i	nt	i	nt	nt	nt
COc1c(O)cc2oc(-c3ccc(O)cc3)cc(=O)c2c1O	i	i	i	i	i	nt
COc1cccc(C2C3=C(CCCC3=O)Nc3[nH]n(-c4ccccc4)c(=O)c32)c1 (stereo not drawn)	19.4	i	i	i	i	i
Cc1c(C2(O)CCCCC2)[nH]c2ccc(C#N)cc12	17.9	i	i	i	i	i
CC1(C)CC(=O)C=C(Nc2ccccc2NC(=O)c2cc(F)ccc2F)C1	i	nt	i	nt	nt	nt
Cc1ccccc1NC(=O)COC(=O)C1(C)CC1(Cl)Cl (stereo not drawn)	18.7	i	i	i	i	i
SMILES	SIAE primary	HTRA1 inh	ABHD4 inh	DAGLB inhibitor	TCR CD3 inh	SIAE inh conf
Cc1ccccc1C(=O)Nc1ccc(S(=O)(=O)N2CCN(C)CC2)cc1	18.8	i	i	i	i	i
COCCNC(=O)c1cccc(OC2CCN(Cc3cccc(C(C)=O)c3)CC2)c1	26.5	i	i	i	i	i
O=C(/C=C/c1ccccc1)N1CCN(CC(O)COc2ccccc2)CC1 (stereo not drawn)	19.3	i	i	i	i	i
COc1ccc(/C=N/Nc2nc(-c3ccc(Cl)cc3)cc(C(F)(F)F)n2)cc1OC	19.6	i	i	i	i	i
CCOC(=O)CCCNC(=O)OC1CC2CC1[C@H]1CCCCN1[C@H]2C (stereo partly drawn)	i	nt	i	nt	nt	nt
CCOC(=O)C1=NOC(C(=O)NCc2ccccc2)(C(=O)c2ccc(OC)cc2)C1 (stereo not drawn)	i	nt	i	nt	nt	nt
COc1ccc(-c2nc(NC(=O)c3[nH]c(C)c(C(C)=O)c3C)sc2C)cc1	26.7	i	i	i	i	i
Brc1ccc2nc(-c3ccncc3)c(NC3CCCC3)n2c1	19.4	i	i	i	i	i
COC(=O)[C@]12C[C@H](CC(=O)NCc3cccs3)C(=O)N(Cc3cccc4ccccc34)C1=C[C@H](C1CCCC1)O[C@@H]2C	i	nt	i	nt	nt	nt
CC(=O)Nc1nnc(SCC(=O)NC(C)(C)C)s1	21.2	i	i	i	i	i
Cn1nnnc1SCC(=O)Nc1ccc(C(=O)N2CCN(Cc3ccccc3F)CC2)cc1	17.7	i	i	i	i	i
O=c1c2cn[nH]c2[nH]c(=S)n1-c1cccc2ccccc12	22.6	i	i	i	i	i
COc1ccc(-c2nc(NC(=O)c3ccco3)sc2C)cc1	i	i	i	i	i	nt
COc1ccc2nc(C)cc(N/N=C/c3cccc(OC)c3O)c2c1	24.1	i	i	i	i	17.8
COCc1cc(N2CCNC[C@@H]2C)ccc1N1CCN(Cc2ccccc2)[C@H](C)C1	17.3	nt	i	nt	i	i
O=C1CN(C(=O)c2cccc([N+](=O)[O-])c2)CC(=O)N1	i	i	i	i	i	nt
COc1cccc(/C=N/Nc2nc3ccccc3[nH]2)c1O	17.2	i	i	i	i	i
S=C(NCCNC(=S)Nc1ccccc1)Nc1ccccc1	i	i	i	i	i	nt
CC(NC(=O)CCn1c(=S)[nH]c2ccsc2c1=O)c1ccccc1 (stereo not drawn)	19.1	i	i	i	i	i
NC1=CC(=O)C(=O)c2ccccc21	i	i	i	i	i	nt
O=S1(=O)c2ccc(Br)cc2OCCC2CCCCN21 (stereo not drawn)	i	nt	i	nt	i	nt
CN(C)C(=O)NCCCC#Cc1ccccc1	i	nt	i	nt	nt	nt
COc1ccc(-n2ccc(=O)c3c2CCCC3=O)cc1	i	i	i	i	i	nt
CCC(=O)Oc1ccc(C/C(=N\O)c2ccc(O)cc2O)o1	36.8	i	i	i	i	28.2
O=C1C(Cl)=C(N2CCCCC2)C(=O)N1Cc1ccccc1	17.8	i	i	i	i	i
SMILES	SIAE primary	HTRA1 inh	ABHD4 inh	DAGLB inhibitor	TCR CD3 inh	SIAE inh conf
CCCCN1CC(COCc2ccccc2)Oc2cccc(Oc3ccc(SC)c(C)c3)c2S1(=O)=O (stereo not drawn)	i	nt	i	nt	i	nt
CC(C)C[C@H]1COc2cc(N3CCOCC3)ccc2S(=O)(=O)N1	i	nt	i	nt	i	nt
CN1C(=O)[C@@]2(C3=C(CCCC3=O)OC3=C2C(=O)CC(C)(C)C3)c2ccccc21	i	nt	i	nt	i	nt
CCOC(=O)C1CCCN(C(=O)c2ccc(OC)c([N+](=O)[O-])c2)C1 (stereo not drawn)	29.7	i	i	i	i	i
O=C(NCC1CCCO1)c1sc(=S)n2c1[nH]c(=O)c1ccc(C(=O)N3CCCCC3)cc12 (stereo not drawn)	i	i	i	i	i	nt
O=C(CSc1nnc(-c2ccccc2)n1-c1ccc(Cl)cc1)Nc1cccc2ccccc12	i	nt	i	nt	nt	nt
Cc1ccc(F)c(NC(=S)Nc2cccc3ccccc23)c1	17.8	i	i	i	i	i
